Results on eight molecules are retold here after ChEMBL document CHEMBL1687847, “Three residues in HIV-1 matrix contribute to protease inhibitor susceptibility and replication capacity” (2011).

Calls of active or inactive are those of the source. No cut-off for these calls is given here.

Assay [1] relates to Human immunodeficiency virus 1. The assay is described as follows: Ratio of EC50 for HIV1 harboring HIV1 harboring wild type 8.9NSX with gag […] and T81A mutant to EC50 for wild type HIV1. Format: functional. The procedure, abridged:
(§1)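 Resistance vectors were made by cotransfecting HEK293T cells with a p8.9NSX-derived gag-pol vector carrying the matrix/protease variant, a VSV-G plasmid and a firefly luciferase plasmid. At 16 h, producer cells were reseeded in graded PI concentrations, and vectors were harvested 24 h later to infect fresh HEK293T cells. Luciferase was read 48 h postinfection relative to no-drug controls. EC50 came from linear regression, expressed as fold change versus WT subtype B p8.9NSX, mean of ≥2 experiments.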

Assay [2] relates to Human immunodeficiency virus 1. The assay is described as follows: Antiviral activity against HIV1 harboring wild type 8.9NSX with mutant amino acid 116 insertion infected in HEK293T cells assessed as inhibition of viral replication after 48 hrs by luciferase assay. It is filed as functional, organism-based. As to conditions: HEK-293T. In a few lines:
as §1

For assay [3], the system named is Human immunodeficiency virus 1. The experiment in a line: Antiviral activity against HIV1 harboring wild type 8.9NSX with gag T81A mutant infected in HEK293T cells assessed as inhibition of viral replication after 48 hrs by luciferase assay. It is filed as functional, organism-based. As to conditions: HEK-293T. In a few lines:
as §1

For assay [4], the system named is Human immunodeficiency virus 1. The experiment in a line: Antiviral activity against HIV1 harboring mutant protease with matrix K76R mutant infected in HEK293T cells assessed as inhibition of viral replication after 48 hrs by luciferase assay. It is filed as functional, organism-based. The note with it: HEK-293T. In a few lines:
as §1

The subject of assay [5] is Human immunodeficiency virus 1. The experiment in a line: Antiviral activity against 8gpNS with amino acid 116 insertion removed HIV1 infected in HEK293T cells assessed as inhibition of viral replication after 48 hrs by luciferase assay. Format: functional, organism-based. As to conditions: HEK-293T. The procedure, abridged: as §1
Assay [6] relates to Human immunodeficiency virus 1. The assay is described as follows: Antiviral activity against HIV1 harboring mutant protease with matrix Y79F mutant infected in HEK293T cells assessed as inhibition of viral replication after 48 hrs by luciferase assay. It is filed as functional, organism-based. The note with it: HEK-293T. In a few lines:
as §1

The subject of assay [7] is Human immunodeficiency virus 1. The assay is described as follows: Antiviral activity against HIV1 harboring mutant protease with matrix A81T mutant infected in HEK293T cells assessed as inhibition of viral replication after 48 hrs by luciferase assay. The note with it: HEK-293T. Format: functional, organism-based. The procedure, abridged:
as §1

On to `CC(C)CN(C[C@@H](O)[C@H](Cc1ccccc1)NC(=O)O[C@H]1CCOC1)S(=O)(=O)c1ccc(N)cc1` [AMPRENAVIR], for which the “Ratio EC50” value in assay [1] was 3. Besides, the inhibition result in assay [2], in assay [3], in assay [4], in assay [5], in assay [6] and in assay [7] was “inactive” in each case.

`Cc1c(O)cccc1C(=O)N[C@@H](CSc1ccccc1)[C@H](O)CN1C[C@H]2CCCC[C@H]2C[C@H]1C(=O)NC(C)(C)C` [NELFINAVIR]: the “Ratio EC50” value in assay [1] is reported as 3. The inhibition result in assay [2], in assay [3], in assay [4], in assay [5], in assay [6] and in assay [7] was “inactive” each time.

As for `CCC[C@@]1(CCc2ccccc2)CC(O)=C([C@H](CC)c2cccc(NS(=O)(=O)c3ccc(C(F)(F)F)cn3)c2)C(=O)O1` [TIPRANAVIR], the “Ratio EC50” value in assay [1] amounted to 3. Also, the inhibition entry in assay [2] and in assay [5] was “inactive” each time.

Take `CC(C)(C)NC(=O)[C@@H]1C[C@@H]2CCCC[C@@H]2CN1C[C@@H](O)[C@H](Cc1ccccc1)NC(=O)[C@H](CC(N)=O)NC(=O)c1ccc2ccccc2n1` [SAQUINAVIR]: the “Ratio EC50” value in assay [1] is 3. The inhibition result in assay [2] and in assay [5] was “inactive” each time.

Take `Cc1cccc(C)c1OCC(=O)N[C@@H](Cc1ccccc1)[C@@H](O)C[C@H](Cc1ccccc1)NC(=O)[C@H](C(C)C)N1CCCNC1=O` [LOPINAVIR]: in assay [1], the “Ratio EC50” value came to 3. The inhibition result in assay [2], in assay [4], in assay [5], in assay [6] and in assay [7] was “inactive” in each case.

As to `CC(C)(C)NC(=O)[C@@H]1CN(Cc2cccnc2)CCN1C[C@@H](O)C[C@@H](Cc1ccccc1)C(=O)N[C@H]1c2ccccc2C[C@H]1O.O` [INDINAVIR], the “Ratio EC50” value in assay [1] came to 3. Further, the inhibition result in assay [2], in assay [4], in assay [5], in assay [6] and in assay [7] was “inactive” throughout.

`CC(C)CN(C[C@@H](O)[C@H](Cc1ccccc1)NC(=O)O[C@H]1CO[C@H]2OCC[C@H]21)S(=O)(=O)c1ccc(N)cc1` [DARUNAVIR]: the “Ratio EC50” value in assay [1] is 3. The inhibition result in assay [2] and in assay [5] was “inactive” throughout.

`COC(=O)N[C@H](C(=O)N[C@@H](Cc1ccccc1)[C@@H](O)CN(Cc1ccc(-c2ccccn2)cc1)NC(=O)[C@@H](NC(=O)OC)C(C)(C)C)C(C)(C)C`: the inhibition entry in assay [2], in assay [3], in assay [4], in assay [5], in assay [6] and in assay [7] was “inactive” throughout.
